Assay outcomes deposited in PubChem by Broad Institute.
A selection: hits, their analogues and other compounds. The true share with any hit is near 2.4%.
Rtt109 HAT inh – blocks Candida albicans Rtt109/Vps75 acetyltransferase activity | AID 540336 | hit rate 0.16% among 330,000 | inhibition, % at 34.9 µM | purified Rtt109/Vps75, ThioGlo CoA-SH fluorescence, 4 h | Q5AAJ8;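 active = inhibition of at least 50% in every replicate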
Target sequence (Q5AAJ8 whole entry, looked up): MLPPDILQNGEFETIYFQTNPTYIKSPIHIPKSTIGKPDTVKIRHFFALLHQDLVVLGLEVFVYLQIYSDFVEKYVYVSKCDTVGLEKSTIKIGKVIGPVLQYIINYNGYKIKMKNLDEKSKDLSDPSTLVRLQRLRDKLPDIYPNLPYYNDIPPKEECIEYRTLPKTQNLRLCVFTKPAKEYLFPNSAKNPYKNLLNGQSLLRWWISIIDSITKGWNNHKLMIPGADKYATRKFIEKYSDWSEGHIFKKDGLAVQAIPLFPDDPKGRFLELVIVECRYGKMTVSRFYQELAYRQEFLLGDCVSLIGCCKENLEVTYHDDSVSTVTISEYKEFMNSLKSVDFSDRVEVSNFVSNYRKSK
miR122 inh – miR-122 inhibition in Huh7 cells. Huh7 miR-122 Renilla luciferase sensor, 48 h; neutral wells = 0, positive control = 100. AID 602342. hit rate 0.3% among 340,000. activation (reporter increase), % at 12.5 µM;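 active = mean replicate activation score at least 90 and every replicate individually at or above 90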;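 note: higher luciferase means less miR-122 activity so hits act as miR-122 inhibitors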
Cneo AK release – Cryptococcus neoformans lysis via adenylate kinase release; lysis activity, % at 15 µM; hit rate 0.2% among 360,000; C. neoformans lysis, adenylate kinase release luminescence, 4 h; normalised: neutral wells 0, clomiphene wells 100;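 active = mean lysis activity across replicates of at least 80%, whatever share of replicates individually reach that level; inactive = mean lysis activity below 80%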
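Assay system: C. neoformans cells. Amount: yeast cell density of 5 × 10^6 cells/mL. Technique: AK luminescence. Buffer or medium: YPD. Times: static 4 h at 37 °C with compound, 1 h detection. Dosing: single-point compound dose. Read-out: lysis from increased AK signal.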
GSIS activator – primary screen for activators of insulin secretion dependent on glucose, INS-1E cells, GLuc reporter luminescence. INS-1E GLuc reporter insulin secretion, 2-3 h. activation, % at 16.6 µM. hit rate 0.61% among 370,000;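 active = lowest replicate activation of at least 40%, so every replicate reaches that level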;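 note: 0% = median of neutral control wells and 100% = median of IBMX positive control wells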
dFosB activator – activators of mouse delta FosB homodimer; P13346; purified delta FosB, TAMRA-CDK5 oligo fluorescence polarization; percent of positive-control signal above neutral wells; activation, % at 25 µM; hit rate 0.99% among 340,000;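 active = mean activation above about 17%, with every replicate also reaching it, limit read from the data, passing the limit was not always enough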
Target sequence (P13346 whole entry, looked up): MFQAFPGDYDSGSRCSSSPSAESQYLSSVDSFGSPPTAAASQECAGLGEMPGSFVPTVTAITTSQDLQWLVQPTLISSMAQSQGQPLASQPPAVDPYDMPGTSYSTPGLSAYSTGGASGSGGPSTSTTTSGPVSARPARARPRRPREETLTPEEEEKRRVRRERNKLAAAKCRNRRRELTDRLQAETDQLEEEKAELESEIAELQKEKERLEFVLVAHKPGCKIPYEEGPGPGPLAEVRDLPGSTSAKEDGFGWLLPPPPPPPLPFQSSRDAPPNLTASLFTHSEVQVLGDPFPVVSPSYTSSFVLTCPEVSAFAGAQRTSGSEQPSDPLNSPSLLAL
Env fusion inh – blocks HIV Env-driven cell-cell fusion; HeLa-JRFL Env/CEM21 cell fusion, luciferase; inhibition, % at 12.3 µM; hit rate 1.1% among 360,000; AID 651610;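 active = mean replicate inhibition score of at least 50 and every replicate individually at or above 50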;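 note: 0% = plate neutral controls and 100% = maraviroc near 300 nM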
Active calls of the source: *; [ ] = another dose, or the depositor's remark.

What do the screens show for `C[C@H](CO)N1C[C@H](C)[C@H](CN(C)S(=O)(=O)c2cccs2)Oc2ccc(NC(=O)NC3CCCCC3)cc2CC1=O`?
miR122 inh: -1.8[16.7 µM]; Cneo AK release: -1.0; GSIS activator: -46.0; Env fusion inh: 84.2*[16.7 µM]

How did O=C(NNS(=O)(=O)c1ccc(F)cc1F)C1Cc2c(ccc3ccccc23)O1 (configuration not stated) do in these assays?
Rtt109 HAT inh: -1.8; Cneo AK release: 0.2; dFosB activator: 3.0; Env fusion inh: 96.9*

Results for C[C@@H]1CN([C@@H](C)CO)C(=O)c2cccc(NC(=O)c3ccncc3)c2O[C@H]1CN(C)C(=O)Nc1ccc(F)cc1 ?
miR122 inh: -3.2[16.7 µM]; Cneo AK release: -0.7; GSIS activator: 18.1

Results for C[C@@H]1CN([C@@H](C)CO)S(=O)(=O)c2ccc(C#CC3CC3)cc2O[C@H]1CN(C)CC1CCOCC1 ?
miR122 inh: 45.5[16.7 µM]; Cneo AK release: 87.2*; GSIS activator: 7.9; Env fusion inh: 14.3[16.7 µM]

What do the screens show for `COc1ccc2c3c([nH]c2c1)[C@H](CO)N(C(=O)C1CCCC1)CC31CCN(Cc2nccs2)CC1`?
GSIS activator: 8.8

What do the screens show for `CCCCCCCC[n+]1cccc2c3ccccc3ccc21`?
Rtt109 HAT inh: -13.0; GSIS activator: -75.6; dFosB activator: 1.4; Env fusion inh: 83.7*

Results for Clc1ccc2c(NCc3ccccn3)ccnc2c1 ?
Rtt109 HAT inh: -1.7; miR122 inh: -5.1; Cneo AK release: -0.4; GSIS activator: -3.0; dFosB activator: -4.4; Env fusion inh: 22.5

What do the screens show for `O=C(C[C@H]1C=C[C@H](NC(=O)Nc2ccc(F)cc2)[C@H](CO)O1)NCc1cccc(F)c1`?
Cneo AK release: 0.2; GSIS activator: 13.6; Env fusion inh: -15.0[16.7 µM]

What do the screens show for `Cc1nnn(-c2nonc2N)c1C(=O)N/N=C/c1ccccc1O`?
Rtt109 HAT inh: -4.9; GSIS activator: 1.1; dFosB activator: 104.0*; Env fusion inh: -27.7

What do the screens show for `Cc1cc(C)nc(NC(N)=NCCc2c[nH]c3ccccc23)n1`?
Rtt109 HAT inh: 16.2; miR122 inh: -15.9; Cneo AK release: 2.3; GSIS activator: 44.8*; dFosB activator: 13.2; Env fusion inh: -2.3

What do the screens show for `Cc1ccc(C(=O)NCC(=O)OCCOc2ccccc2Cl)cc1`?
Rtt109 HAT inh: 56.5*; miR122 inh: -4.6; GSIS activator: -7.1; dFosB activator: -10.5; Env fusion inh: -29.4

Results for NS(=O)(=O)c1ccc(CCNc2ncnc3sccc23)cc1 ?
Rtt109 HAT inh: 1.6; miR122 inh: 5.4; Cneo AK release: 0.2; dFosB activator: 2.4; Env fusion inh: 48.8*

Results for COc1ccc(NC(=O)N[C@@H]2CC[C@@H](CCNS(=O)(=O)c3ccccc3F)O[C@@H]2CO)cc1 ?
Cneo AK release: -3.8; GSIS activator: 3.0; Env fusion inh: 12.2[16.7 µM]

What do the screens show for `COCc1cn(CC[C@H]2CC[C@@H](NC(=O)Cc3cccnc3)[C@H](CO)O2)nn1`?
Cneo AK release: -2.6; GSIS activator: 0.8; Env fusion inh: -13.6[16.7 µM]

Results for CC(C)NC(=O)Nc1ccc2c(c1)C(=O)N([C@H](C)CO)C[C@H](C)[C@H](CN(C)S(=O)(=O)c1cccs1)OCCCC[C@H](C)O2 ?
miR122 inh: 18.8[16.7 µM]; Cneo AK release: 3.1; GSIS activator: -27.7; Env fusion inh: -24.4[16.7 µM]

Results for CC[C@H]1CC=CC[C@H](C)Oc2ccccc2C(=O)N(C)[C@@H](Cc2ccccc2)C(=O)N1 (mixture of isomers) ?
GSIS activator: -7.9

Results for C[C@H]1CN([C@@H](C)CO)C(=O)c2cccc(NS(C)(=O)=O)c2O[C@H]1CN(C)C(=O)Nc1ccc(F)cc1 ?
miR122 inh: 5.6[16.7 µM]; Cneo AK release: 47.3; GSIS activator: 10.6

What do the screens show for `COC(=O)Nc1ccc(=O)n(Cc2c(Cl)cccc2Cl)c1`?
Rtt109 HAT inh: -10.8; miR122 inh: -14.7; Cneo AK release: 5.2; dFosB activator: 14.4; Env fusion inh: 49.7*

Results for O=[N+]([O-])c1ccccc1N/N=C/c1ccc2c(c1)OCO2 ?
Rtt109 HAT inh: -14.9; miR122 inh: 8.4; Cneo AK release: -3.0; GSIS activator: 4.0; dFosB activator: -0.5; Env fusion inh: -67.6

What do the screens show for `CCNC(=O)[C@@H]1[C@@H](CO)[C@@H]2Cn3c(ccc(-c4cncnc4)c3=O)[C@@H]2N1C(=O)c1ccccc1F`?
miR122 inh: 3.8[16.7 µM]; Cneo AK release: -1.0; GSIS activator: 7.8

What do the screens show for `C[C@H]1CN([C@@H](C)CO)C(=O)c2cc(-c3cccc(C#N)c3)cnc2O[C@H]1CN(C)Cc1ccncc1`?
miR122 inh: -3.6[16.7 µM]; Cneo AK release: -0.6; GSIS activator: 8.8; Env fusion inh: 2.2[16.7 µM]

How did CCCC#Cc1ccc2c(c1)O[C@H](CN(C)Cc1ccc3c(c1)OCO3)[C@H](C)CN([C@H](C)CO)S2(=O)=O do in these assays?
miR122 inh: 11.7[16.7 µM]; Cneo AK release: 14.0; GSIS activator: -19.2; Env fusion inh: 55.7*[16.7 µM]

What do the screens show for `COc1ccc(NS(=O)(=O)c2ccc3c(c2)N(C(C)=O)CCO3)c(OC)c1`?
Rtt109 HAT inh: 8.6; miR122 inh: 11.4; Cneo AK release: -0.3; GSIS activator: -2.5; dFosB activator: -0.6; Env fusion inh: -6.3

What do the screens show for `CC(C)[C@@H]1COCn2nncc2CC[C@H](Cc2ccc(-c3ccccc3)cc2)C(=O)N1`?
GSIS activator: 6.7

Results for Cc1ccc2nc(N/N=C/c3ccccc3C#N)nc(-c3ccccc3)c2c1 ?
Rtt109 HAT inh: -0.8; miR122 inh: -1.2; Cneo AK release: -0.5; GSIS activator: 48.3*; dFosB activator: -24.2

What do the screens show for `Cc1ccc(SCCNC(=O)c2ccc(C)c(S(=O)(=O)Nc3cccc(C)c3)c2)cc1`?
Rtt109 HAT inh: 6.5; miR122 inh: 105.1*; Cneo AK release: -1.7; GSIS activator: -32.7; dFosB activator: -0.1

How did O=C(Nc1ccccc1)Nc1ccc(Cl)c(S(=O)(=O)N2CCOCC2)c1 do in these assays?
Rtt109 HAT inh: -0.6; miR122 inh: -2.9; Cneo AK release: -1.8; GSIS activator: -27.2; dFosB activator: -11.7; Env fusion inh: 7.5

Results for CCCCOC(=O)c1cc(-c2ccc(/C=N/n3cnnc3)o2)ccc1Cl ?
Rtt109 HAT inh: -3.0; miR122 inh: -7.2; Cneo AK release: 2.4; GSIS activator: 57.9*; dFosB activator: -11.2; Env fusion inh: -17.7

Results for O=C(CC1S/C(=N/N=C/c2c[nH]c3ccccc23)NC1=O)Nc1ccccc1 (configuration not stated) ?
Rtt109 HAT inh: -4.8; GSIS activator: -11.6; dFosB activator: 3.6; Env fusion inh: -35.9
